Screening results: PubChem BioAssay, several laboratories
Rows were chosen to be rich in hits. Some 2.9% of all compounds tested hit in one or more screens of this group.
PG9 Ab binder – small molecules binding HIV-1 gp120 antibody PG9; TR-FRET gp120-PG9 antibody binding; inhibition, % at 6.7 µM; 360,000 tested, 0.43% active; in the data active = inhibition above about 8.5%
T cruzi repl – T. cruzi replication inhibition | T. cruzi beta-gal in NIH3T3, luminescence, 90 h | inhibition, % (test concentration not listed) | 300,000 tested, 1.4% active | AID 1885;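 active = mean inhibition across valid replicates above about 55%, limit read from the data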;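 also: signal also drops with host cell toxicity which is not excluded here; higher percent means less beta-gal luminescence so fewer parasites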
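Assay system: NIH/3T3 fibroblasts plus reporter T. cruzi. Amount: NIH/3T3 cells, 5,000 per well. Buffer or medium: DMEM, 2% fetal bovine serum. Doses: compound pinned at 50 nL/well, DMSO. Schedule: ≥90 h infection period, 3 h prior cell attachment. Signal: luminescent β-galactosidase signal after 60 min lysis. Read-out: parasite load inhibition, %.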
TAG inh – inhibitors of triacylglycerol accumulation; H9c2 cells, Nile Red lipid (TAG) fluorescence; cells loaded with 200 µM oleic acid; inhibition, % at 12.5 µM; 230,000 tested, 0.66% active; AID 651582;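 active = pattern-corrected inhibition of lipid staining of at least 50% with the nuclear-stain viability signal not falling by more than 50%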
Rev-erbA mod – modulates human Rev-erb alpha binding to DNA | P20393 | Rev-erbα–FITC-DNA binding, fluorescence polarization, 90 min | activity, % at 10 µM | 370,000 tested, 0.79% active;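 active = activity above about 14%, limit read from the data; passing the limit was not always enough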
Target sequence (P20393 whole entry, looked up): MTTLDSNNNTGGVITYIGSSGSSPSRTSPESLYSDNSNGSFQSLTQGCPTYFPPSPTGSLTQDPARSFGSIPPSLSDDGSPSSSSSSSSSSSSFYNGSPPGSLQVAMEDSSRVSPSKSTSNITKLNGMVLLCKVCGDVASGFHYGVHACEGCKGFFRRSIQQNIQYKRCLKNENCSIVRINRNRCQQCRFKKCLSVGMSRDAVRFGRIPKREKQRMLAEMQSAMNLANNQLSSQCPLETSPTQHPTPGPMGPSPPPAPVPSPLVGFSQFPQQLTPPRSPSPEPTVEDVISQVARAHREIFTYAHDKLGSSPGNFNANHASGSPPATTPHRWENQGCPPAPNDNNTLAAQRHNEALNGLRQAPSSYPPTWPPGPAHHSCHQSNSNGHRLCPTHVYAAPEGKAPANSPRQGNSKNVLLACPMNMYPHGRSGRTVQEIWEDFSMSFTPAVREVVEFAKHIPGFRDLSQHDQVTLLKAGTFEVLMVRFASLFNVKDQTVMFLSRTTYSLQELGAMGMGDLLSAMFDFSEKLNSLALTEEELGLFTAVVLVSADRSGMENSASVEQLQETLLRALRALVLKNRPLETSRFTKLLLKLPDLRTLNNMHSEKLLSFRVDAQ
beta cell repl – MIN6 beta-cell proliferation induction. MIN6 cells proliferation, ATPlite luminescence, 48 h; cells starved in 0.2% serum; 100% = growth in 10% serum. proliferation, % at 10 µM. 330,000 tested, 0.29% active;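 active = compounds whose signal lies at least 3.5 SD above the mean of all wells on their plate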
hiPSC survival – increases survival of single human iPS cells; hiPSC single-cell survival, ATPlite luminescence; 100% = ROCK inhibitor wells, 0% = DMSO; survival enhancement, % at 20 µM; 360,000 tested, 0.044% active; in the data active = survival enhancement above about 18%;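 also: cells exposed to compounds for 16 hours before the ATP read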
NR1D1 mod conf – Rev-erb alpha (human) modulation, hit confirmation | shares compounds with Rev-erbA mod | Rev-erb alpha FITC-DNA binding, fluorescence polarization, 90 min | activation, % at 25 µM | 3,000 tested, 61% active | AID 1259319;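 active = activation at or above a set limit, or at least 3 SD above the negative control mean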
RORg DNA counter – counter-screen for Rev-erb alpha modulators: RORgamma DNA binding; 910 tested, 8% active; AID 1259320; shares compounds with Rev-erbA mod; IC50, µM; purified RORgamma protein-FITC-DNA binding, fluorescence polarization;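 active = Compounds whose fitted half-maximal concentration for disrupting protein-DNA binding is below 10 micromolar; the record names Rev-erb in its text, so the target is in doubt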
Large screens that a line does not name were inactive (follow-up assays come after a bar, where shown).

COC(=O)c1ccc(NC(=S)N2CCN(Cc3ccccc3)CC2)cc1	none
Cc1ccc(C(=O)Oc2ccc(-c3nccc(-c4ccccn4)n3)cc2)cc1	Rev-erbA mod 20 | NR1D1 mod conf inactive
O=C(Nc1ccc2c(c1)C(=O)NC2=O)c1ccc2ncsc2c1	Rev-erbA mod 56.8 | NR1D1 mod conf 53.5 | RORg DNA counter 6.01
COC(=O)CCC(=O)c1oc2ccc(Cl)cc2c1NC(=O)CCCN1C(=O)c2ccccc2C1=O	Rev-erbA mod 41 | NR1D1 mod conf 28
COc1ccccc1C(=O)NCC(=O)OCC(=O)Nc1cccc(S(=O)(=O)N(C)C)c1	none
Cn1ccc2c(N3c4ccccc4CCc4ccccc43)cc3c(c21)C1CCC3C1 (stereo unspecified)	none (no result: T cruzi repl, TAG inh, beta cell repl)
Cc1ccc(Cl)cc1N1CCN(S(=O)(=O)c2ccc(-c3ccc(=O)[nH]n3)o2)CC1	Rev-erbA mod 135 (no result: TAG inh) | NR1D1 mod conf 138 | RORg DNA counter inactive
COc1ccc(NS(=O)(=O)c2cccc(C(=O)NNC(=O)CNC(=O)c3ccccc3)c2)cc1	none
CC(Sc1nn(-c2ccc(F)cc2)c(=S)s1)C(=O)c1c(N)n(C)c(=O)n(C)c1=O (stereo unspecified)	Rev-erbA mod 22 | NR1D1 mod conf 24
CC(C)CCNc1nnnc2c1sc1nc(N3CCOCC3)c3c(c12)CC(C)(C)SC3	Rev-erbA mod 21 | NR1D1 mod conf inactive
CN(C)c1ccc(-c2nnn(CC(=O)NCc3ccc4c(c3)OCO4)n2)cc1	Rev-erbA mod 14.9 | NR1D1 mod conf inactive
N#CC1(NC(=O)CN2C(=O)c3ccccc3C2=O)CCCCC1	none (no result: T cruzi repl)
COC(=O)C[C@H]1C[C@H]2c3cc(NC(=O)C4CCOCC4)ccc3O[C@H]2[C@H](CO)O1	none (no result: T cruzi repl, beta cell repl)
COc1ccc(-n2c(COc3ccc(Cl)cc3)nnc2SCC(=O)c2ccc(-c3ccccc3)cc2)cc1	Rev-erbA mod 22 (no result: PG9 Ab binder, T cruzi repl, TAG inh, beta cell repl, hiPSC survival) | NR1D1 mod conf inactive
CC1CC(C)CN(C(=O)C2CCCN(S(=O)(=O)c3cccc4nonc34)C2)C1 (stereo unspecified)	none
CCN(CC)c1ccc(S(=O)(=O)N2CCCCC2)cc1NC(=O)C1CSC2(C)CCC(=O)N12 (stereo unspecified)	Rev-erbA mod 23 (no result: T cruzi repl) | NR1D1 mod conf 22
Cn1c(=O)c2c(nc(SCC(=O)OCc3ccccc3)n2C)n(C)c1=O	none (no result: TAG inh, beta cell repl)
COc1ccc(-c2cc(C(=O)Nc3cccnc3Cl)no2)cc1OC	Rev-erbA mod 39 (no result: TAG inh) | NR1D1 mod conf 35 | RORg DNA counter inactive
CN(C)c1ccc(C#Cc2ccc3cc(CCCO)oc(=O)c3c2)cc1	Rev-erbA mod 28 (no result: T cruzi repl, TAG inh) | NR1D1 mod conf inactive
Cc1ccc(F)cc1N=Cc1c(O)c2ccccc2oc1=O	none (no result: PG9 Ab binder, Rev-erbA mod)
CCN(Cc1nc2cc(Cl)ccc2c(=O)[nH]1)C(=O)c1cc2c(s1)CCCCC2	Rev-erbA mod 54.0 (no result: T cruzi repl) | NR1D1 mod conf 33.9 | RORg DNA counter inactive
Cc1nc(N2CCC(C)CC2)c2c(C)c(C(=O)Nc3ccc(C)c(F)c3)sc2n1	Rev-erbA mod 46 (no result: TAG inh) | NR1D1 mod conf 32 | RORg DNA counter inactive
O=C(CCCC(=O)OCC(=O)c1cccs1)Nc1ccc(Oc2ccccc2)cc1	Rev-erbA mod 68.3 (no result: TAG inh) | NR1D1 mod conf 48.0 | RORg DNA counter inactive
CCCOc1cccc(C2C(C(=O)c3ccco3)=C(O)C(=O)N2CCN(CC)CC)c1 (stereo unspecified)	none
CC1(C)CC(=O)C2=C(C1)Nc1ccccc1S2	none
O=C(C1CCC1)N(CCc1ccccc1)Cc1nc2ccccc2c(=O)[nH]1	none
COC(=O)c1ccc2nc(NC(=O)C3CCCCC3)sc2c1	Rev-erbA mod 17 | NR1D1 mod conf 19
O=C(Cn1c2c(c(=O)n3ncnc13)CCC2)N/N=C/c1cccs1	none
Cc1ccccc1N1C(=O)c2cccc3c(N(C)CCO)ccc(c23)C1=O	Rev-erbA mod 40 (no result: TAG inh) | NR1D1 mod conf 38
S=C(Nc1ccccc1Cl)N1CCCCC1	none (no result: TAG inh)
COc1cc(OC)cc(-c2c(C#Cc3ccsc3)c3cc(-c4ccc5c(c4)OCO5)ccc3n2C)c1	Rev-erbA mod 26 (no result: T cruzi repl) | NR1D1 mod conf 26
CN1C(=O)c2cc(NC(=O)Nc3ccccc3)ccc2OC[C@H]2O[C@@H](CC(=O)NC3CCC3)CC[C@@H]21	Rev-erbA mod 49.5 (no result: PG9 Ab binder, T cruzi repl, TAG inh, beta cell repl, hiPSC survival) | NR1D1 mod conf 29.2 | RORg DNA counter inactive
COc1ccc(C(=O)C2CCCN(C(=O)Cn3ccc(C)n3)C2)cc1OC (stereo unspecified)	none
COc1ccc(S(=O)(=O)N2CCCCCC2)cc1C(=O)Nc1ccccn1	Rev-erbA mod 46 | NR1D1 mod conf inactive
Cc1nn(C)cc1NC(=O)C[C@H]1CC[C@H]2[C@@H](COc3ccc(NC(=O)Nc4ccccc4)cc3C(=O)N2C)O1	Rev-erbA mod 42.4 (no result: PG9 Ab binder, T cruzi repl, TAG inh, beta cell repl, hiPSC survival) | NR1D1 mod conf 21.2
COC(=O)CCC(=O)N1CCc2cc(S(=O)(=O)N3CCc4ccccc43)ccc21	none (no result: TAG inh)
CN(Cc1nccs1)C(=O)c1ccc2nc(Cc3ccccc3F)oc2c1	none (no result: TAG inh)
O=C(C[C@H]1C/C=C\CC[C@H](Cc2ccc(F)cc2)C(=O)O[C@@H](c2ccccc2)CNC1=O)N[C@H](CO)Cc1ccccc1	none (no result: T cruzi repl)
Oc1[nH]c2ccccc2c1N=Nc1ccccn1	none (no result: T cruzi repl, beta cell repl)
Cn1c2ccccc2c(=O)c2c(=O)n(Cc3cccc4ccccc34)cnc21	Rev-erbA mod 18 (no result: PG9 Ab binder, T cruzi repl, TAG inh, beta cell repl, hiPSC survival) | NR1D1 mod conf 20
COCCCn1c(C(=O)NCCC2=CCCCC2)cc2c(=O)n3cccc(C)c3nc21	Rev-erbA mod 62 (no result: TAG inh) | NR1D1 mod conf 40 | RORg DNA counter inactive
CCOC(=O)Cn1c(N2CCCCCC2)nc2c1c(=O)[nH]c(=O)n2C	none
CN1C(=O)/C(=C/C=C2\SCCN2C)N(C)C1=S	Rev-erbA mod 51 | NR1D1 mod conf 22
O=C(Cn1c(=S)[nH]c2ccccc2c1=O)N1CCN(c2ccccc2)CC1	Rev-erbA mod 40 | NR1D1 mod conf 24
O=c1oc2ccccc2c(Nc2ccc(Cl)cc2)c1[N+](=O)[O-]	none
Nc1nc(SCC(=O)c2ccc(Br)s2)n[nH]1	none (no result: TAG inh)
O=C1COc2ccc(C(=O)COC(=O)Cc3c(F)cccc3Cl)cc2N1	none (no result: T cruzi repl)
COc1ccc(C2CC(c3cccs3)=NN2C(=O)CSC2=NCCS2)cc1 (stereo unspecified)	Rev-erbA mod 14 | NR1D1 mod conf inactive
C/C(=N\O)c1ccccc1C(=O)O	none
CC(=O)c1ccc(NC(=O)C(C)N(C)CC(=O)Nc2cccc(F)c2)cc1 (stereo unspecified)	none (no result: T cruzi repl)
